Test results published in ChEMBL document CHEMBL1157491, “Pyrazolopyridines as a novel structural class of potent and selective PDE4 inhibitors” (Bioorg Med Chem Lett, 2008).

What was measured:
[1] = biological target: 3',5'-cyclic-AMP phosphodiesterase 4B (Homo sapiens, UniProt Q07343); assay: Inhibition of human PDE4B in Sf9 cells; type: cell-based
Method in brief: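 Catalytic activity of human recombinant PDE4B enzyme was measured by scintillation proximity assay (SPA).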

[2] = Selectivity for human PDE4B over PDE3
PBMC = assay: Inhibition of TNF alpha production in human PBMC cells by ELISA; type: functional, cell-based
Method in brief: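 PBMCs were isolated from heparinised human blood by centrifugation on histopaque (1000g, 30 min), washed, and resuspended at 5 × 10⁵ cells/ml in RPMI1640 with 10% foetal calf serum, 1% L-glutamine and 1% penicillin/streptomycin. Cells were preincubated with compound for 1 h at 37 °C, 5% CO₂, then stimulated with LPS (1 ng/ml final) for a further 20 h.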

[3] = Inhibition of PDE5
Method in brief: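 Inhibition of human recombinant PDE5 catalytic activity, measured by scintillation proximity assay.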

[4] = Inhibition of PDE3
Method in brief: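 Inhibition of PDE3 isolated from bovine aorta, measured as loss of catalytic activity by scintillation proximity assay (SPA).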

[5] = Selectivity for human PDE4B over PDE5
[6] = Half life in po dosed rat; type: ADME, organism-based; conditions: in vivo
[7] = Oral bioavailability in rat; type: ADME, organism-based; conditions: in vivo

Chain of 3',5'-cyclic-AMP phosphodiesterase 4B (Q07343 whole entry): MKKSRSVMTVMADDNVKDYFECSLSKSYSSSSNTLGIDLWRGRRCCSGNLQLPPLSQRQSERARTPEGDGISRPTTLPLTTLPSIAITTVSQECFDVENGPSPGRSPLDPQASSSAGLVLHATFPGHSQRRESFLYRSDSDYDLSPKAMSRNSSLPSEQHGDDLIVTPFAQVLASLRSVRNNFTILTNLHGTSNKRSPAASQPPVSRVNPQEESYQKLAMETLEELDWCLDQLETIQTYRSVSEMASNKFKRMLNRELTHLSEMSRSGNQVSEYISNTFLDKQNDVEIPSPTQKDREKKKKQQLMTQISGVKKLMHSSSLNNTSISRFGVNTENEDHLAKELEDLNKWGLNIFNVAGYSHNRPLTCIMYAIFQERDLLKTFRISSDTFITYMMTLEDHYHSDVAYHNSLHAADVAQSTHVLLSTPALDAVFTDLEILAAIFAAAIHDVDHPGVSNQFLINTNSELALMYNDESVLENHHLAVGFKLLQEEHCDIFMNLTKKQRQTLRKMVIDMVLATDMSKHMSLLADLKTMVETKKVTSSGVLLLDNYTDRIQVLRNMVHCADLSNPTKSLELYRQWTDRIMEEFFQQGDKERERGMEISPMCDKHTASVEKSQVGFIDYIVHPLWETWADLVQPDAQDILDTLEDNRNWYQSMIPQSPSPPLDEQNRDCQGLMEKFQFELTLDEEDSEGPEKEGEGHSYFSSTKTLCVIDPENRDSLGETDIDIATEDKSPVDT

Structure (SMILES)	IC50 [1] [nM]	Selectivity ratio [2]	Selectivity ratio [5]	further results
CCOC(=O)CCn1ncc2c(NC3CCOCC3)c(C(=O)OCC)cnc21	5010			
CCn1ncc2c(NC3CCOCC3)c(C(=O)Nc3ccc(F)cc3)cnc21		> 100	> 100	IC50 (PBMC): 39.8 nM; pIC50 [3]: < 4.7; pIC50 [4]: < 4.5
CCOC(=O)c1cnc2c(cnn2C(C)C)c1NC1CCOCC1	200			
CCn1ncc2c(NC3CCOCC3)c(C(=O)NCc3ccccc3)cnc21		> 100	> 100	IC50 (PBMC): 20 nM; half-life [6]: 1.6 h; bioavailability [7]: 35%; pIC50 [3]: 5.7; pIC50 [4]: < 4.5
CCCn1ncc2c(NC3CCOCC3)c(C(=O)OCC)cnc21	100			
CCOC(=O)c1cnc2c(cnn2-c2ccccc2)c1NC1CCOCC1	3160			
CCn1ncc2c(NC3CCOCC3)c(C(=O)NC3CC3)cnc21	100	> 100	> 100	
CCOC(=O)c1cnc2c(cnn2CC)c1N(C)C1CCOCC1	251			
CCOC(=O)c1cnc2c(cnn2CC)c1NC(=O)c1ccccc1	2510			
CCOC(=O)c1cnc2c(cnn2CC)c1NC1CCCC1	63.1			
CCOC(=O)c1cnc2c(cnn2CC)c1NS(=O)(=O)c1ccccc1	> 31600			
CCn1ncc2c(NC3CCOCC3)c(C(=O)NC3CCN(C(C)=O)CC3)cnc21	126	> 100	> 100	
CCOC(=O)c1cnc2c(cnn2CCO)c1NC1CCOCC1	158			
CCOC(=O)c1cnc2[nH]ncc2c1NC1CCOCC1	2000			
CCOC(=O)c1cnc2c(cnn2CC)c1Nc1ccccc1	158			
CCn1ncc2c(NC3CCOCC3)c(C(=O)N3CCCC3)cnc21	158	> 100	> 100	
CCOC(=O)c1cnc2c(cnn2CC)c1NC1CCOCC1	10			
CCn1ncc2c(NC3CCOCC3)c(C(=O)NC3CCCC3)cnc21	50.1	> 100	> 100	IC50 (PBMC): 158 nM; pIC50 [3]: < 4.7; pIC50 [4]: < 4.5
CCn1ncc2c(NC3CCOCC3)c(C(=O)N(C)Cc3ccccc3)cnc21	50.1	> 100	> 100	
CCOC(=O)c1cnc2c(cnn2CC)c1N1CCCC1	631			
CCOC(=O)c1cnc2c(cnn2CC)c1NCc1ccc(F)cc1	316			
CCOC(=O)c1cnc2c(cnn2CC)c1Nc1ccc(OC)cc1	1000			
CCn1ncc2c(NC3CCOCC3)c(C(N)=O)cnc21	25.1	> 100	> 100	IC50 (PBMC): 79.4 nM; pIC50 [3]: 4.8; pIC50 [4]: < 4.5
CCOC(=O)c1cnc2c(cnn2CC)c1NCC(C)C	15.8			
CCn1ncc2c(NC3CCOCC3)c(C(=O)NCC3CCCCC3)cnc21	7.94	> 100	> 100	IC50 (PBMC): 63.1 nM; pIC50 [3]: 5.5; pIC50 [4]: < 4.5
CCCCNc1c(C(=O)OCC)cnc2c1cnn2CC [CARTAZOLATE]	200			
CCC(CC)CNC(=O)c1cnc2c(cnn2CC)c1NC1CCOCC1	20	> 100	> 100	IC50 (PBMC): 79.4 nM; pIC50 [3]: 4.8; pIC50 [4]: < 4.5
CCOC(=O)c1cnc2c(cnn2Cc2ccccc2)c1NC1CCOCC1	3980			
CCOC(=O)c1cnc2c(cnn2C)c1NC1CCOCC1	251			
